Converted amounts (≈) assume the structure as drawn. The source made the active and inactive calls. The calls are words filed in the database; no cut-off is given here.
How the values were obtained:
[1] = Cytotoxicity against human HepG2 cells assessed as reduction in cell viability at 5 to 50 uM incubated for 24 hrs by XTT assay relative to control; format: cell-based; settings: read-out: INH
Outline: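 HepG2 cells were maintained in RPMI with 15% FBS, 1% NEAA, 1% pyruvate and pen-strep-nystatin at 37 °C and 5% CO2. 4000 cells/well were plated on poly-D-lysine coating and given fresh medium after 24 h. Compounds were dosed at 5–50 µM from 1 mM stocks in 10% DMSO/0.3% Tween/PBS and incubated 24 h. Viability was read by XTT (2 h, 37 °C) at 475 nm against 660 nm.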

Candida albicans [2] = test: Antifungal activity against Candida albicans SN152 assessed as reduction in fungal cell growth incubated for 24 hrs by MTT based broth double dilution method; format: functional; settings: SN152, 24 h
Outline: (§1)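 Broth double-dilution in Casitone broth. Starter cultures were grown 24 or 48 h at 37 °C, 5% CO₂, diluted 1:100, and added to serial two-fold dilutions at 64 to 0.007 µg/mL. Final inoculum was 5 x 10^4 to 5 x 10^5 CFU/mL; DMSO was 0.0012–1.3%. Plates were incubated at 37 °C, 5% CO₂, then MTT was added for 2 h. MIC followed CLSI M27-A3. Triplicates, two independent experiments.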

Candida albicans [3] = test: Antifungal activity against Candida albicans P-87 assessed as reduction in fungal cell growth incubated for 24 hrs by MTT based broth double dilution method; format: functional; settings: P-87, 24 h; outline: as §1
Candida dubliniensis = test: Antifungal activity against Candida dubliniensis T-99 assessed as reduction in fungal cell growth incubated for 24 hrs by MTT based broth double dilution method; format: functional; settings: T-99, 24 h; outline: as §1
Nakaseomyces glabratus [4] = test: Antifungal activity against Candida glabrata 192 assessed as reduction in fungal cell growth incubated for 48 hrs by MTT based broth double dilution method; format: functional; settings: Nakaseomyces glabratus, 192, 48 h; outline: as §1
[5] = system: Meyerozyma guilliermondii; test: Antifungal activity against Candida guilliermondii T-47 assessed as reduction in fungal cell growth incubated for 24 hrs by MTT based broth double dilution method; format: functional; settings: T-47, 24 h; outline: as §1
Candida albicans [6] = test: Antifungal activity against Candida albicans SN152 assessed as reduction in fungal cell growth incubated for 48 hrs by MTT based broth double dilution method; format: functional; settings: SN152, 48 h; outline: as §1
Candida albicans [7] = test: Antifungal activity against Candida albicans ATCC 90028 assessed as reduction in fungal cell growth incubated for 48 hrs by MTT based broth double dilution method; format: functional; settings: ATCC 90028, 48 h; outline: as §1
Candida albicans [8] = test: Antifungal activity against Candida albicans SN152 assessed as zone inhibition at 25 ug incubated for 24 hrs by disk diffusion method; format: functional, organism-based
Outline: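 Strains were streaked on YPD agar and grown at 30 °C: 24 h for parental SN152, 48 h for the erg11ΔΔ erg3ΔΔ mutant. Colonies were suspended in PBS and adjusted to OD 0.02 (SN152) or 0.03 (mutant), then spread on Casitone plates. A 6-mm disk loaded with 25 µg compound was placed centrally. Plates were incubated at 30 °C and photographed after 24 h.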

Candida albicans [9] = test: Antifungal activity against ERG11/ERG3 knocked out Candida albicans SN152 assessed as zone of inhibition at 25 ug […] by disk diffusion method; format: functional, organism-based
Candida parapsilosis [10] = test: Antifungal activity against Candida parapsilosis ATCC 90018 assessed as reduction in fungal cell growth incubated for 24 hrs by MTT based broth double dilution method; format: functional; settings: Lodderomyces parapsilosis, ATCC 90018, 24 h; outline: as §1
Nakaseomyces glabratus [11] = test: Antifungal activity against Candida glabrata 192 assessed as reduction in fungal cell growth incubated for 24 hrs by MTT based broth double dilution method; format: functional; settings: Nakaseomyces glabratus, 192, 24 h; outline: as §1
HepG2 = test: Cytotoxicity against human HepG2 cells assessed as reduction in cell viability at 5 to 50 uM incubated for 24 hrs by XTT assay; format: cell-based; settings: hepg2, 24 h
Outline: (§2)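 HEK-293T were grown in DMEM with 10% FBS; HepG2 in RPMI with 15% FBS; both at 37 °C, 5% CO₂. Cells (4000 HepG2 or 7000 HEK-293T per well) were seeded on poly-D-lysine wells. After 24 h the medium was renewed and compounds added at 5–50 µM from 1 mM stocks in 10% DMSO/0.3% Tween/PBS. After 24 h more, XTT was added for 2 h at 37 °C; absorbance was read at 475 nm against 660 nm reference.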

Candida parapsilosis [12] = test: Antifungal activity against Candida parapsilosis ATCC 22019 assessed as reduction in fungal cell growth incubated for 24 hrs by MTT based broth double dilution method; format: functional; settings: Lodderomyces parapsilosis, ATCC 22019, 24 h; outline: as §1
Nakaseomyces glabratus [13] = test: Antifungal activity against Candida glabrata ATCC 66032 assessed as reduction in fungal cell growth incubated for 24 hrs by MTT based broth double dilution method; format: functional; settings: ATCC 66032, 24 h; outline: as §1
HEK-293T = test: Cytotoxicity against human HEK293T cells assessed as reduction in cell viability at 5 to 50 uM incubated for 24 hrs by XTT assay; format: cell-based; outline: as §2
Nakaseomyces glabratus [14] = test: Antifungal activity against Candida glabrata ATCC 66032 assessed as reduction in fungal cell growth incubated for 48 hrs by MTT based broth double dilution method; format: functional; settings: ATCC 66032, 48 h; outline: as §1
Nakaseomyces glabratus [15] = test: Antifungal activity against Candida glabrata ATCC 2001 assessed as reduction in fungal cell growth incubated for 24 hrs by MTT based broth double dilution method; format: functional; settings: ATCC 2001, 24 h; outline: as §1
Candida albicans [16] = test: Antifungal activity against Candida albicans ATCC 90028 assessed as reduction in fungal cell growth incubated for 24 hrs by MTT based broth double dilution method; format: functional; settings: ATCC 90028, 24 h; outline: as §1
[17] = Cytotoxicity against human HEK293T cells assessed as reduction in cell viability at 5 to 50 uM incubated for 24 hrs by XTT assay relative to control; format: cell-based, HEK-293T; settings: HEK293T cells, read-out: INH
Outline: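 HEK-293T cells were grown in DMEM with 10% FBS, 1% NEAA, 1% pyruvate and pen-strep-nystatin at 37 °C and 5% CO2. 7000 cells/well were seeded on poly-D-lysine-coated wells. After 24 h the medium was renewed and compounds were added at 5–50 µM from 1 mM stocks in 10% DMSO/0.3% Tween/PBS. After 24 h, XTT was added for 2 h at 37 °C, with absorbance read at 475 nm (reference 660 nm).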

Cytochrome P450 3A4 = Cytochrome P450 3A4 (Homo sapiens, UniProt P08684); test: Inhibition of recombinant human CYP3A4 using Luciferin-PPXE as substrate preincubated for 10 mins followed by NADPH addition measured after 15 mins by luminometric method; format: ADME
Cytochrome P450 3A4, sequence (P08684 whole entry): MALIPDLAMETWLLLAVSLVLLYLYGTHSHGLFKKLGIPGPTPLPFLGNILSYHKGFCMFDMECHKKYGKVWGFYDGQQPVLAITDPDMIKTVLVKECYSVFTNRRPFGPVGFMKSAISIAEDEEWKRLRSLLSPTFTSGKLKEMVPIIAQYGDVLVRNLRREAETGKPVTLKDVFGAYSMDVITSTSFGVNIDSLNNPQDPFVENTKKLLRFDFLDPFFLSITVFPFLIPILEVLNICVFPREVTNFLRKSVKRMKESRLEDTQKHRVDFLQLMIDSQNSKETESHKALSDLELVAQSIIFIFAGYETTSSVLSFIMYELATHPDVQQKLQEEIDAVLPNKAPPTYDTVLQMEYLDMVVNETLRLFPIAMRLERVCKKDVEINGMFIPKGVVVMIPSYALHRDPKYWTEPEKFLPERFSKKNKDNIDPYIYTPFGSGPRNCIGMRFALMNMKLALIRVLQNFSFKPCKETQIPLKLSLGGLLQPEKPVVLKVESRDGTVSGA
Outline: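 P450-Glo luminescent assay, Luciferin-PPXE substrate. Compound was mixed with membranes containing recombinant human CYP3A4; controls were vehicle with membranes lacking CYP3A4. After 10 min preincubation at 37 °C, NADPH regeneration reagent was added and the mixture kept 15 min at 37 °C. Luciferin detection reagent stopped the reaction; after 20 min at room temperature, luminescence was read. Duplicates.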

SMILES	cytotoxicity at 24 h, up to 50 µM [1]	MIC (Candida albicans [2])	MIC (Candida albicans [3])	MIC (Candida dubliniensis)	MIC (Nakaseomyces glabratus [4])	MIC [5]	MIC (Candida albicans [6])	MIC (Candida albicans [7])	inhibition zone (IZ) (Candida albicans [8])	inhibition zone (IZ) (Candida albicans [9])	MIC (Candida parapsilosis [10])	MIC (Nakaseomyces glabratus [11])	Activity (HepG2)	MIC (Candida parapsilosis [12])	MIC (Nakaseomyces glabratus [13])	Activity (HEK-293T)	MIC (Nakaseomyces glabratus [14])	MIC (Nakaseomyces glabratus [15])	MIC (Candida albicans [16])	cytotoxicity at 24 h, up to 50 µM [17]	other results
OC(Cn1cncn1)(Cn1cncn1)c1ccc(F)cc1F [FLUCONAZOLE]	< 40%	0.25 µg/mL (≈ 0.816 µM)	0.25 µg/mL (≈ 0.816 µM)	4 µg/mL (≈ 13.1 µM)	8 µg/mL (≈ 26.1 µM)	4 µg/mL (≈ 13.1 µM)	1 µg/mL (≈ 3.27 µM)	0.5 µg/mL (≈ 1.63 µM)	Active	inactive	1 µg/mL (≈ 3.27 µM)	8 µg/mL (≈ 26.1 µM)	Non-Toxic	2 µg/mL (≈ 6.53 µM)	64 µg/mL (≈ 209 µM)	Non-Toxic	> 64 µg/mL	64 µg/mL (≈ 209 µM)	0.5 µg/mL (≈ 1.63 µM)	< 40%	–
CCN(CC)c1ccc2cc(C(=O)NCC(O)(Cn3ccnc3)c3ccc(Cl)cc3Cl)c(=O)oc2c1 (racemic)	< 40%	0.03 µg/mL (≈ 0.0567 µM)	0.03 µg/mL (≈ 0.0567 µM)	0.25 µg/mL (≈ 0.472 µM)	1 µg/mL (≈ 1.89 µM)	0.125 µg/mL (≈ 0.236 µM)	0.06 µg/mL (≈ 0.113 µM)	0.03 µg/mL (≈ 0.0567 µM)	–	–	0.015 µg/mL (≈ 0.0283 µM)	0.25 µg/mL (≈ 0.472 µM)	Toxic	0.06 µg/mL (≈ 0.113 µM)	4 µg/mL (≈ 7.56 µM)	Toxic	> 64 µg/mL	2 µg/mL (≈ 3.78 µM)	0.015 µg/mL (≈ 0.0283 µM)	< 40%	IC50 (Cytochrome P450 3A4): 127 nM
CC(=O)N1CCN(c2ccc(OCC3COC(Cn4ccnc4)(c4ccc(Cl)cc4Cl)O3)cc2)CC1 (racemic) [KETOCONAZOLE]	< 40%	0.007 µg/mL (≈ 0.0132 µM)	0.007 µg/mL (≈ 0.0132 µM)	0.007 µg/mL (≈ 0.0132 µM)	0.125 µg/mL (≈ 0.235 µM)	0.007 µg/mL (≈ 0.0132 µM)	0.007 µg/mL (≈ 0.0132 µM)	0.007 µg/mL (≈ 0.0132 µM)	Active	Active	0.007 µg/mL (≈ 0.0132 µM)	0.06 µg/mL (≈ 0.113 µM)	Toxic	0.007 µg/mL (≈ 0.0132 µM)	1 µg/mL (≈ 1.88 µM)	Toxic	4 µg/mL (≈ 7.53 µM)	1 µg/mL (≈ 1.88 µM)	0.007 µg/mL (≈ 0.0132 µM)	< 40%	–
CC[C@@H]([C@H](C)O)n1ncn(-c2ccc(N3CCN(c4ccc(OC[C@@H]5CO[C@@](Cn6cncn6)(c6ccc(F)cc6F)C5)cc4)CC3)cc2)c1=O [POSACONAZOLE]	< 40%	0.007 µg/mL (≈ 0.00999 µM)	0.007 µg/mL (≈ 0.00999 µM)	0.03 µg/mL (≈ 0.0428 µM)	0.125 µg/mL (≈ 0.178 µM)	0.03 µg/mL (≈ 0.0428 µM)	0.007 µg/mL (≈ 0.00999 µM)	0.007 µg/mL (≈ 0.00999 µM)	–	–	0.015 µg/mL (≈ 0.0214 µM)	0.125 µg/mL (≈ 0.178 µM)	Toxic	0.03 µg/mL (≈ 0.0428 µM)	1 µg/mL (≈ 1.43 µM)	Toxic	> 64 µg/mL	1 µg/mL (≈ 1.43 µM)	0.007 µg/mL (≈ 0.00999 µM)	< 40%	–

Source: ChEMBL document CHEMBL4351026, “Antifungal activity, mode of action variability, and subcellular distribution of coumarin-based antifungal azoles” (Eur J Med Chem, 2019)
